These results are taken from ChEMBL document CHEMBL1145069, “Stereospecific synthesis of 5-substituted 2-bisarylthiocyclopentane carboxylic acids as specific matrix metalloproteinase inhibitors” (J Med Chem, 2003).

The target of data set [1] is 72 kDa type IV collagenase (Homo sapiens, UniProt P08253). In words: Inhibitory activity against matrix metalloprotease-2 (MMP2).
Data set [2] concerns the target Matrix metalloproteinase-9 (Homo sapiens, UniProt P14780). Put plainly: Inhibitory activity against matrix metalloprotease-9 (MMP9).
The target of data set [3] is Collagenase 3 (Homo sapiens, UniProt P45452). In words: Inhibitory activity against matrix metalloprotease-13 (MMP13).
The target of data set [4] is T1, Interstitial collagenase (Homo sapiens, UniProt P03956).
T1 sequence (P03956 whole entry): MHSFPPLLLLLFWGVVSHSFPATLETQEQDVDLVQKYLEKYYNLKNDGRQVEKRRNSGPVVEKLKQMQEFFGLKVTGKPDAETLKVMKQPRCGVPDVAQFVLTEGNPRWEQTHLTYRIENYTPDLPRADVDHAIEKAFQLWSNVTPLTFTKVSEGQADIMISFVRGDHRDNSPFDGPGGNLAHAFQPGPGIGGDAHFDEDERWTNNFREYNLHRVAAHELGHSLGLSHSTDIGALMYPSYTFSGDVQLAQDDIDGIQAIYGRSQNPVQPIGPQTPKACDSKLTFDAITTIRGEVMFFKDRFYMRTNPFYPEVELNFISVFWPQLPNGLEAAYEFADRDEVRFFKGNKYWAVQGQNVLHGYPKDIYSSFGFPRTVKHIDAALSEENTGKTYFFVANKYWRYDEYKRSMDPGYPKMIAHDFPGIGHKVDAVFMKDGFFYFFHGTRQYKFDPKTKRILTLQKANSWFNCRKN
In words: Inhibitory activity against matrix metalloprotease-1 (MMP1).

The target in data set [5] is Stromelysin-1 (Homo sapiens, UniProt P08254). Put plainly: Inhibitory activity against matrix metalloprotease-3 (MMP3).
The subject of data set [6] is Mus musculus. In words: Tested for antitumor activity in mice against B16F10 melanoma measured as reduction in number of metastases at 200 mg/kg (ip). It is filed as functional. An outline of the steps:
(§1)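 B16-F10 cells passaged in vitro, then 2×10^5 cells per mouse injected into the tail vein of B6D2F1 mice in PBS with 0.5% foetal calf serum. 7 mice per group. Dosing i.p. or p.o. 1 h before inoculation, then daily for 3 days (four doses). Lungs collected on day 11 and fixed in Bouin's fluid. Metastases per lung (total and ≥1 mm) given as % of control mean.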

For data set [7], the system named is Mus musculus. Put plainly: Tested for antitumor activity in mice against B16F10 melanoma measured as reduction in number of metastases at 100 mg/kg (ip). In kind it is functional. An outline of the steps:
as §1

For data set [8], the species on record is Homo sapiens. In words: In vitro metabolic stability and first pass metabolism was evaluated in human hepatic microsomes. In kind it is ADME, Liver.
For data set [9], the species on record is Rattus norvegicus. Put plainly: In vitro metabolic stability and first pass metabolism was evaluated in rat hepatic microsomes. It is filed as ADME, Liver.
Data set [10] is filed under the species Homo sapiens. In words: In vitro absorption was measured in Caco-2 cell. It is filed as ADME.
Data set [11] deals with Mus musculus. In words: Tested for antitumor activity in mice against B16F10 melanoma measured as reduction in number of metastases at 100 mg/kg (po). It is filed as functional. In outline: as §1
Data set [12] concerns Mus musculus. In words: Tested for antitumor activity in mice against B16F10 melanoma measured as reduction in number of metastases at 200 mg/kg (po). It is filed as functional. An outline of the steps: as §1

Stromelysin-1, sequence (P08254 whole entry): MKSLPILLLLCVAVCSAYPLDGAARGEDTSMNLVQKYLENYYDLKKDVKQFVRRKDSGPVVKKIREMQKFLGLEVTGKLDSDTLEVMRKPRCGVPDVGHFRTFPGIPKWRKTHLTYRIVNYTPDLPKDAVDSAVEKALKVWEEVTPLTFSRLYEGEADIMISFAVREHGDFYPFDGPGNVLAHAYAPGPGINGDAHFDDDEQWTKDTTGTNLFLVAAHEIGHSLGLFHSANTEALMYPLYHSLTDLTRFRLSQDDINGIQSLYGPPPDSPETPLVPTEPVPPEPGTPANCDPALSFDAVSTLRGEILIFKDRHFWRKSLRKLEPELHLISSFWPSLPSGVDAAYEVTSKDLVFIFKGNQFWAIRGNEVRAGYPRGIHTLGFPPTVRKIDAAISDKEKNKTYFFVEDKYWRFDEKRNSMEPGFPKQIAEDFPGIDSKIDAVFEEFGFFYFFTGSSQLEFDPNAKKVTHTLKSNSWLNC
Matrix metalloproteinase-9, sequence (P14780 whole entry): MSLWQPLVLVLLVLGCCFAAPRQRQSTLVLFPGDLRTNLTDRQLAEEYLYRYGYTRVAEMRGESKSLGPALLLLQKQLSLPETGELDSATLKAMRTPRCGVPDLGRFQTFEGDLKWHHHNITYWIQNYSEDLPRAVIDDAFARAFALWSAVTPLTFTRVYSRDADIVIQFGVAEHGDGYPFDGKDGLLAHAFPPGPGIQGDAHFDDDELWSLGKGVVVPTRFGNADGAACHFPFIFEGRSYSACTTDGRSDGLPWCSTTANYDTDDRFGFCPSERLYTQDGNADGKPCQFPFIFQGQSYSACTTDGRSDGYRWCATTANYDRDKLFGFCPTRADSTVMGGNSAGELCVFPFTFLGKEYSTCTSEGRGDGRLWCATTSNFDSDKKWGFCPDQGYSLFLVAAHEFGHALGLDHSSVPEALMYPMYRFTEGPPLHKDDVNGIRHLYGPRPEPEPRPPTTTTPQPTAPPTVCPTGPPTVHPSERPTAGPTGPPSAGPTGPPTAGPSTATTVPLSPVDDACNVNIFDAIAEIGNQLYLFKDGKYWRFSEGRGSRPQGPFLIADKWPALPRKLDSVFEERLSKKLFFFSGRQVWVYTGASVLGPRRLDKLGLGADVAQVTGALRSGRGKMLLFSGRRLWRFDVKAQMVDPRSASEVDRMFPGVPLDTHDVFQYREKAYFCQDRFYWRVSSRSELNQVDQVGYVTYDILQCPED
72 kDa type IV collagenase, sequence (P08253 whole entry): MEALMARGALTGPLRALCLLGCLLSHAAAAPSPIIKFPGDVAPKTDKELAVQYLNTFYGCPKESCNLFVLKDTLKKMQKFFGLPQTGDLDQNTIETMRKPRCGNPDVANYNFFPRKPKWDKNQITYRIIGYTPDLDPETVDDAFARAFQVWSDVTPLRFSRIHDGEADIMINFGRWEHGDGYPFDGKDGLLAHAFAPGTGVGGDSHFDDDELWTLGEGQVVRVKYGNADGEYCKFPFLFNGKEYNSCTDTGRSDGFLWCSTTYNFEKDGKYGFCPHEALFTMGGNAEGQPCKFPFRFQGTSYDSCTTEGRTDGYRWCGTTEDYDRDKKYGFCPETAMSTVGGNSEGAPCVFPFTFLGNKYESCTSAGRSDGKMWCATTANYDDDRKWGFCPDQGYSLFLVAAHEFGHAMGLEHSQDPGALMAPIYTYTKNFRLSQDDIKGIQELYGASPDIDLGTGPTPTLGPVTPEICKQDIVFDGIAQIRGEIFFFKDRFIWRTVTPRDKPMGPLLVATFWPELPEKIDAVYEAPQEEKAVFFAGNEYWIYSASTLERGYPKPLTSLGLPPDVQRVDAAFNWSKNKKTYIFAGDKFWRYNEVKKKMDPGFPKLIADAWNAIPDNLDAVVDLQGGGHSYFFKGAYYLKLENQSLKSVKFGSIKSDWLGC

Consider `CN1C(=O)N(C[C@H](C(=O)NO)[C@@H](CC2CCCC2)C(=O)N2CCCCC2)C(=O)C1(C)C`, for which the IC50 in data set [1] was 154 nM; in data set [2], 58 nM.
`O=C(O)[C@H]1[C@H](CN2C(=O)c3ccccc3C2=O)CC[C@@H]1SCc1ccc(-c2ccccc2)cc1`: the half-inhibitory concentration (IC50) is 15 nM in data set [3]; greater than 100000 nM in data set [4]; 3000 nM in data set [5]; 2800 nM in data set [1]; 3800 nM in data set [2].
In the same order, the values of `O=C(O)[C@H]1[C@H](Cn2nnc3ccccc3c2=O)CC[C@@H]1Sc1ccc(-c2nc3ccccc3s2)cc1` are 417 nM, greater than 1000 nM, 8000 nM, 829 nM and 661 nM.
For the molecule `O=C(O)[C@H]1[C@H](Cn2nnc3ccccc3c2=O)CC[C@@H]1Sc1ccc(-c2nccs2)cc1`, the IC50 was greater than 100000 nM in data set [3]; greater than 100000 nM in [4]; greater than 100000 nM in [5]; greater than 8000 nM in data set [1]; greater than 6000 nM in data set [2].
For the molecule `O=C(O)[C@H]1[C@H](Cn2nnc3ccccc3c2=O)CC[C@@H]1Sc1ccc(-c2ccncc2)cc1`, the IC50 in data set [3] was 275 nM; in data set [4], greater than 36000 nM; in [5], 1200 nM; in data set [1], 176 nM; in data set [2], 341 nM.
For `O=C(O)[C@H]1[C@H](CN2C(=O)c3ccccc3S2(=O)=O)CC[C@@H]1Sc1ccc(-c2ccc(Cl)cc2)cc1`, the IC50 in data set [3] came out at 80 nM; in data set [4], 2100 nM; in data set [5], 474 nM; in data set [1], 13 nM; in [2], 35 nM.
For `CC1(C)NC(=O)N(C[C@@H]2CC[C@H](Sc3ccc(-c4ccc(Cl)cc4)cc3)[C@H]2C(=O)O)C1=O` the same measures were 3.1 nM, 70000 nM, 9400 nM, 572 nM and 3300 nM.
In the same order, the values of `O=C(O)[C@H]1[C@H](CN2C(=O)c3ccccc3C2=O)CC[C@@H]1SCCc1ccc(-c2ccccc2)cc1` are 162 nM, 45000 nM, 26 nM, 46 nM and 12 nM.
In the same order, the values of `O=C(O)[C@H]1[C@H](CN2C(=O)c3ccccc3C2=O)CC[C@@H]1Sc1ccc(-c2ccccc2)cc1` are 66 nM, 93 nM, 278 nM, 24 nM and 76 nM.
Regarding `O=C(O)[C@H]1[C@H](CN2NNc3ccsc3C2=O)CC[C@@H]1Sc1ccc(-c2ccc(Cl)cc2)cc1`, the IC50 in data set [3] is 133 nM; in [4], 4400 nM; in data set [5] it was 216 nM; in [1], 20 nM; in data set [2] it was 62 nM.
In the same order, the values of `O=C(O)[C@H]1[C@H](Cn2nc3n(c2=O)CCCCC3)CC[C@@H]1Sc1ccc(-c2ccc(Cl)cc2)cc1` are 5.1 nM, greater than 10000 nM, 18000 nM, 1700 nM and 3800 nM.
In the same order, the values of `N#Cc1ccc(-c2ccc(S[C@H]3CC[C@@H](Cn4c(=O)nc5ccccn5c4=O)[C@@H]3C(=O)O)cc2)cc1` are 31 nM, greater than 1000 nM, 103 nM, 20 nM and 31 nM.
In the case of `O=C(O)[C@H]1[C@H](CN2C(=O)c3ccccc3C2=O)CC[C@@H]1S(=O)(=O)CCc1ccc(-c2ccc(Cl)cc2)cc1`, the IC50 in [3] turned out to be 808 nM; in data set [4], 5400 nM; in data set [5] it was 64 nM; in data set [1], 76 nM; in data set [2], 39 nM. In addition, the No. of metastases came out at 109 in [6] and 78 in data set [7]. For the same molecule, the figures for the MF in data set [8] and in data set [9] were 91% and 58%, respectively. The Absorption in data set [10] is listed as 92%.
Take `O=C(O)[C@H]1[C@H](Cn2nnc3ccccc3c2=O)CC[C@@H]1S(=O)(=O)CCc1ccc(-c2ccc(Cl)cc2)cc1`: the IC50 was 2.8 nM in data set [3]; greater than 100000 nM in data set [4]; 253 nM in data set [5]; 383 nM in data set [1]; 132 nM in data set [2].
For the molecule `O=C(O)[C@H]1[C@H](Cn2nc3ccccn3c2=O)CC[C@@H]1Sc1ccc(-c2ccc(Cl)cc2)cc1`, the IC50 in data set [3] amounted to 32 nM; in data set [4] it was 10000 nM; in [5] it was 184 nM; in [1], 25 nM; in [2], 37 nM.
In the same order, the values of `CSc1ccc(-c2ccc(S[C@H]3CC[C@@H](Cn4nnc5ccccc5c4=O)[C@@H]3C(=O)O)cc2)cc1` are 13 nM, greater than 10000 nM, 21 nM, 5 nM and 4 nM.
For the molecule `O=C(O)[C@H]1[C@H](CN2C(=O)c3ccccc3C2=O)CC[C@@H]1S(=O)(=O)CCc1ccc(-c2ccc(F)cc2)cc1`, the IC50 in data set [3] came out at 296 nM; in [5], 316 nM; in data set [1], 76 nM; in [2], 47 nM.
Consider `O=C(O)[C@H]1[C@H](Cn2c(=O)nc3ccccn3c2=O)CC[C@@H]1Sc1ccc(-c2ccc(Cl)cc2)cc1`, for which the IC50 in [3] is 27 nM; in data set [4], greater than 10000 nM; in [5], 134 nM; in [1] it was 9 nM; in data set [2], 30 nM.
For `O=C(O)[C@H]1[C@H](Cn2nnc3ccccc3c2=O)CC[C@@H]1SCCc1ccc(-c2ccc(Cl)cc2)cc1`, the IC50 in data set [3] is 391 nM; in [4] it was greater than 70000 nM; in data set [5], 62 nM; in data set [1], 106 nM; in data set [2] it was 24 nM. Besides, the No. of metastases in [6] is 31; in data set [7], 51; in [11] it was 65; in data set [12], 80. The MF in [8] is recorded as 63%; in data set [9] it was 76%. Also, in data set [10], the Absorption was found to be 91%.
For `O=C(O)[C@H]1[C@H](Cn2nnc3ccccc3c2=O)CC[C@@H]1Sc1ccc(-c2c[nH]nn2)cc1`, the half-inhibitory concentration (IC50) in [3], in data set [4], in data set [5], in [1] and in data set [2] was greater than 100000 nM each time.
Regarding `O=C(O)[C@@H]1[C@@H](Cn2nnc3ccccc3c2=O)CC[C@H]1Sc1ccc(-c2ccc(Cl)cc2)cc1`, the IC50 in [3] amounted to 1.9 nM; in data set [4] it was 67000 nM; in data set [5] it was 5200 nM; in [1] it was 743 nM; in [2], 3000 nM.
For `CSc1ccc(-c2ccc(S[C@H]3CC[C@@H](Cn4c(=O)nc5ccccn5c4=O)[C@@H]3C(=O)O)cc2)cc1` the same measures were 195 nM, 63000 nM, 305 nM, 14 nM and 16 nM.
In the same order, the values of `O=C(O)[C@H]1[C@H](CN2NNc3nc[nH]c3C2=O)CC[C@@H]1Sc1ccc(-c2ccc(Cl)cc2)cc1` are 682 nM, 6600 nM, 21 nM, 130 nM and 642 nM.
Take `O=C(O)[C@H]1[C@H](CN2C(=O)c3ccccc3C2=O)CC[C@@H]1SCCc1ccc(-c2ccc(Cl)cc2)cc1`: the IC50 in data set [3] was found to be 129 nM; in data set [4] it was 50000 nM; in [5] it was 45 nM; in data set [1], 73 nM; in data set [2], 13 nM. Besides, the No. of metastases in data set [6] is reported as 43; in data set [7] it was 96; in data set [11], 69; in data set [12] it was 64.5. Also, the MF worked out at 61% in [8] and 43% in data set [9]. In data set [10], this molecule displayed an Absorption of 94%.
As for `N#Cc1ccc(-c2ccc(S[C@H]3CC[C@@H](Cn4nnc5ccccc5c4=O)[C@@H]3C(=O)O)cc2)cc1`, the IC50 in data set [3] was 11 nM; in data set [4], greater than 10000 nM; in data set [5] it was 5 nM; in [1] it was 13 nM; in data set [2], 24 nM.
For `O=C(O)[C@H]1[C@H](Cn2nnc3ccccc3c2=O)CC[C@@H]1S(=O)(=O)c1ccc(-c2ccc(Cl)cc2)cc1` the same measures were 1.8 nM, greater than 100000 nM, 694 nM, 83 nM and 512 nM.

A word on the IC50: it is the concentration that gives 50% inhibition. Low readings indicate higher potency, high ones lower potency.
